Assay results taken from ChEMBL document CHEMBL3124924, “Bifunctional ethyl 2-amino-4-methylthiazole-5-carboxylate derivatives: synthesis and in vitro biological evaluation as antimicrobial and anticancer agents” (2014).
Values after ≈ are worked out from the molar mass of the structure shown. Active and inactive are the calls of the source. No cut-off for these calls is given here.

Legend:
Candida albicans [1] = experiment: Antifungal activity against Candida albicans ATCC 10231 assessed as growth inhibition at 1 mg/mL after 48 hrs by agar-cup diffusion method; type: functional; settings: ATCC 10231, 48 h, read-out: DIZ
In short: (§1)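 Agar-cup diffusion: 1 mL of 6 h broth culture seeded per 100 mL molten sterile agar at 45 °C and poured into plates. 8 mm cups cut, each filled with 0.1 mL of 1 mg/mL test solution. Incubated 37 °C for 24 h, 48 h for C. albicans. DMSO control per organism. Inhibition zone diameter in mm, mean of three measurements.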

Bacillus spizizenii [2] = experiment: Antibacterial activity against Bacillus subtilis ATCC 6633 assessed as growth inhibition after 48 hrs by two-fold serial dilution assay; type: functional; settings: ATCC 6633, 48 h
In short: (§2)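 Twofold serial broth dilution run on compounds giving inhibition zones of 13 mm or more. Organisms pre-grown in suitable broth at 37 °C, 24 h for bacteria and 48 h for fungi. Dilution series 200, 100, 50, 25, 12.5, 6.25. Each 5 mL tube inoculated with 0.1 mL and incubated 37 °C for 48 h. Tubes scored for presence or absence of growth.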

Escherichia coli [3] = experiment: Antibacterial activity against Escherichia coli ATCC 25922 assessed as growth inhibition after 48 hrs by two-fold serial dilution assay; type: functional; settings: ATCC 25922, 48 h; in short: as §2
Pseudomonas aeruginosa [4] = experiment: Bactericidal activity against Pseudomonas aeruginosa ATCC 27853 after 18 hrs; type: functional; settings: ATCC 27853, 18 h
In short: (§3)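 Continuation of the broth-dilution MIC test. A loopful from each tube without visible growth spread on a quarter of a Mueller-Hinton agar plate and incubated 18 h. Lowest concentration giving no growth on subculture taken as the MBC.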

Bacillus spizizenii [5] = experiment: Bactericidal activity against Bacillus subtilis ATCC 6633 after 18 hrs; type: functional; settings: ATCC 6633, 18 h; in short: as §3
Staphylococcus aureus [6] = experiment: Antibacterial activity against Staphylococcus aureus ATCC 6538 assessed as growth inhibition after 48 hrs by two-fold serial dilution assay; type: functional; settings: ATCC 6538, 48 h; in short: as §2
Pseudomonas aeruginosa [7] = experiment: Antibacterial activity against Pseudomonas aeruginosa ATCC 27853 assessed as growth inhibition after 48 hrs by two-fold serial dilution assay; type: functional; settings: ATCC 27853, 48 h; in short: as §2
Candida albicans [8] = experiment: Fungicidal activity against Candida albicans ATCC 10231 after 18 hrs; type: functional; settings: ATCC 10231, 18 h; in short: as §3
Pseudomonas aeruginosa [9] = experiment: Antibacterial activity against Pseudomonas aeruginosa ATCC 27853 assessed as growth inhibition at 1 mg/mL after 24 hrs by agar-cup diffusion method; type: functional; settings: ATCC 27853, 24 h, read-out: DIZ; in short: as §1
Candida albicans [10] = experiment: Antifungal activity against Candida albicans ATCC 10231 assessed as growth inhibition after 48 hrs by two-fold serial dilution assay; type: functional; settings: ATCC 10231, 48 h; in short: as §2
Aspergillus niger = experiment: Antifungal activity against Aspergillus niger assessed as growth inhibition at 1 mg/mL after 24 hrs by agar-cup diffusion method; type: functional, organism-based; in short: as §1
Escherichia coli [11] = experiment: Bactericidal activity against Escherichia coli ATCC 25922 after 18 hrs; type: functional; settings: ATCC 25922, 18 h; in short: as §3
Bacillus spizizenii [12] = experiment: Antibacterial activity against Bacillus subtilis ATCC 6633 assessed as growth inhibition at 1 mg/mL after 24 hrs by agar-cup diffusion method; type: functional; settings: ATCC 6633, 24 h, read-out: DIZ; in short: as §1
Staphylococcus aureus [13] = experiment: Bactericidal activity against Staphylococcus aureus ATCC 6538 after 18 hrs; type: functional; settings: ATCC 6538, 18 h; in short: as §3
Escherichia coli [14] = experiment: Antibacterial activity against Escherichia coli ATCC 25922 assessed as growth inhibition at 1 mg/mL after 24 hrs by agar-cup diffusion method; type: functional; settings: ATCC 25922, 24 h, read-out: DIZ; in short: as §1
Staphylococcus aureus [15] = experiment: Antibacterial activity against Staphylococcus aureus ATCC 6538 assessed as growth inhibition at 1 mg/mL after 24 hrs by agar-cup diffusion method; type: functional; settings: ATCC 6538, 24 h, read-out: DIZ; in short: as §1

MIC (Bacillus spizizenii [2]): 50 µg/mL (≈ 156 µM) | MIC (Escherichia coli [3]): 100 µg/mL (≈ 311 µM) | MIC (Staphylococcus aureus [6]): 25 µg/mL (≈ 77.8 µM) | MIC (Pseudomonas aeruginosa [7]): 50 µg/mL (≈ 156 µM) | MIC (Candida albicans [10]): 100 µg/mL (≈ 311 µM)
SMILES: Cc1ccc(NC(=S)Nc2nc(C)c(C(=O)NN)s2)cc1
zone of inhibition at 1000 µg/mL (Candida albicans [1]): > 13 mm | MBC (Pseudomonas aeruginosa [4]): 100 µg/mL (≈ 311 µM) | MBC (Bacillus spizizenii [5]): 50 µg/mL (≈ 156 µM) | MFC (Candida albicans [8]): 100 µg/mL (≈ 311 µM) | zone of inhibition at 1000 µg/mL (Pseudomonas aeruginosa [9]): > 13 mm | growth inhibition (GI) (Aspergillus niger): inactive | MBC (Escherichia coli [11]): 100 µg/mL (≈ 311 µM) | zone of inhibition at 1000 µg/mL (Bacillus spizizenii [12]): > 13 mm | MBC (Staphylococcus aureus [13]): 25 µg/mL (≈ 77.8 µM) | zone of inhibition at 1000 µg/mL (Escherichia coli [14]): > 13 mm | zone of inhibition at 1000 µg/mL (Staphylococcus aureus [15]): > 13 mm
